According to ChEMBL document CHEMBL4145461, “Novel non-sulfonamide 5-HT6 receptor partial inverse agonist in a group of imidazo[4,5-b]pyridines with cognition enhancing properties” (Eur J Med Chem, 2018):

Key:
[1] = Tmax in Wistar rat at 10 mg/kg, po administered as single dose by LC/MS analysis; type: ADME, organism-based; conditions: in vivo
How it was run: (§1)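 Male Wistar rats (229–272 g), fasted 16 h before and 4 h after dosing, given 10 mg/kg orally in water. Four rats per time point at 15 min, 30 min, 1, 2, 4 and 8 h. Plasma (K3EDTA) and brain homogenate collected and analysed by LC-MS/MS.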

Cytochrome P450 2D6 [2] = biological target: T1, Cytochrome P450 2D6 (Homo sapiens, UniProt P10635); assay: Induction of CYP2D6 (unknown origin) at 0.025 to 25 uM after 2 hrs by firefly luciferase-luminescence based P450-glo assay; type: ADME
How it was run: (§2)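 Recombinant CYP3A4 or CYP2D6 incubated 2 h with test compound (0.025–25 μM final) and an isoform-specific luciferin derivative. Firefly luciferase then added, and luminescence is proportional to D-luciferin formed. Reference inhibitors: ketoconazole (CYP3A4) and quinidine (CYP2D6, 0.1–100 nM).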

[3] = biological target: 5-hydroxytryptamine receptor 7 (Homo sapiens, UniProt P34969); assay: Displacement of [3H]-5-CT from human 5HT7BR expressed in HEK293 cell membranes after 1 hr by microbeta counting method
How it was run: (§3)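 HEK293 (5-HT1A, 5-HT6, 5-HT7b, D2L) or CHO-K1 (5-HT2A) membranes, all Tris–HCl with 4 mM MgCl2 plus receptor-specific EDTA/pargyline/ascorbate (D2L adds NaCl, KCl, CaCl2). Nonspecific binding: 10 μM 5-HT (5-HT1A, 5-HT7), chlorpromazine (5-HT2A), methiothepine (5-HT6), haloperidol (D2L). Triplicate, 7–8 concentrations (10⁻¹¹–10⁻⁴ M), filtration; Ki via Cheng–Prusoff, mean of three experiments. Incubation 1 h 37 °C; 5-HT1A 1 h and 5-HT2A 1.5 h, room temperature.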

[4] = biological target: Histamine H3 receptor (Homo sapiens) (UniProt Q9Y5N1); assay: Displacement of [3H]Nalpha-Me-histamine from recombinant human histamine H3 receptor at 1 uM after 60 mins by scintillation counting relative to control
Cytochrome P450 2D6 [5] = biological target: T1, Cytochrome P450 2D6; assay: Inhibition of CYP2D6 (unknown origin) at 0.025 to 25 uM after 2 hrs by firefly luciferase-luminescence based P450-glo assay; type: ADME; how it was run: as §2
hERG (KCNH2) = hERG (KCNH2) (Homo sapiens, UniProt Q12809); assay: Displacement of [3H]Dofetilide from recombinant human ERG at 1 uM after 60 mins by scintillation counting relative to control; conditions: probe [3H]Dofetilide
[6] = biological target: 5-hydroxytryptamine receptor 2A (Homo sapiens, UniProt P28223); assay: Displacement of [3H]-Ketanserin from human 5HT2AR expressed in CHO-K1 cell membranes after 1.5 hrs by microbeta counting method
How it was run: as §3, with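 “experiments.” for “experiments. Incubation 1 h 37 °C; 5-HT1A 1 h and 5-HT2A 1.5 h, room temperature.”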

[7] = biological target: Sodium-dependent serotonin transporter (Homo sapiens) (UniProt P31645); assay: Displacement of [3H]imipramine from recombinant human SERT at 1 uM after 60 mins by scintillation counting relative to control
[8] = Cmax in Wistar rat at 10 mg/kg, po administered as single dose by LC/MS analysis; type: ADME, organism-based; set-up: dose 10 mg/kg, route oral; conditions: in vivo; how it was run: as §1
[9] = biological target: D(3) dopamine receptor (Homo sapiens) (UniProt P35462); assay: Displacement of [3H]methyl-spiperone from recombinant human dopamine D3 receptor at 1 uM after 60 mins by scintillation counting relative to control
[10] = biological target: T2, Muscarinic acetylcholine receptor M1 (Homo sapiens) (UniProt P11229); assay: Displacement of [3H]pirenzepine from recombinant human muscarinic M1 receptor at 1 uM after 60 mins by scintillation counting relative to control
T2 sequence (whole entry): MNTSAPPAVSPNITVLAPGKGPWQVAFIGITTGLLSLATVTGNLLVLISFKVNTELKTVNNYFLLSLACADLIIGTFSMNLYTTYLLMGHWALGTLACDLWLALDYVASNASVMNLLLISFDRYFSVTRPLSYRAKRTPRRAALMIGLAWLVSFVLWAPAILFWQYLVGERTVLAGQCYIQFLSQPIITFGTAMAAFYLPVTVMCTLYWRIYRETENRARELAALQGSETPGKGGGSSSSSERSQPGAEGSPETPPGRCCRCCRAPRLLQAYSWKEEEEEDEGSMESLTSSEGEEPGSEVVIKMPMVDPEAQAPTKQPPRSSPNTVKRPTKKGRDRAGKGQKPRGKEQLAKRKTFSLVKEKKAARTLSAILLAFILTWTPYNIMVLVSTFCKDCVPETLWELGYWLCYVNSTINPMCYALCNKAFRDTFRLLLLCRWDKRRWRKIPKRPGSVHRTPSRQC

[11] = biological target: Histamine H1 receptor (Homo sapiens) (UniProt P35367); assay: Displacement of [3H]pyrilamine from recombinant human histamine H1 receptor at 1 uM after 60 mins by scintillation counting relative to control
[12] = biological target: T3, 5-hydroxytryptamine receptor 1A (Homo sapiens, UniProt P08908); assay: Displacement of [3H]-8-OH-DPAT from human 5HT1AR expressed in HEK293 cell membranes after 1 hr by microbeta counting method
T3 sequence (P08908 whole entry): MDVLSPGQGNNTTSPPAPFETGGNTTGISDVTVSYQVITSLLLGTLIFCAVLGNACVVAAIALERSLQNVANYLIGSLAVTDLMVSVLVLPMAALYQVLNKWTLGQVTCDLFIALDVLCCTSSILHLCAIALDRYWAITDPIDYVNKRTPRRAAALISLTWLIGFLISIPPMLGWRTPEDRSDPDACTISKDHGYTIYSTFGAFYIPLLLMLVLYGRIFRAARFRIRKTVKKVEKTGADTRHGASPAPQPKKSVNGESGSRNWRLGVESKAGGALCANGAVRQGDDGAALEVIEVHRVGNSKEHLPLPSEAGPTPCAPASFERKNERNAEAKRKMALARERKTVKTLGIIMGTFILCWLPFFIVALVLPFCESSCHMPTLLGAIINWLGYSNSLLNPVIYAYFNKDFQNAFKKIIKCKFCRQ
How it was run: as §3, with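 “experiments.” for “experiments. Incubation 1 h 37 °C; 5-HT1A 1 h and 5-HT2A 1.5 h, room temperature.”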

T1 sequence (P10635 whole entry, canonical isoform): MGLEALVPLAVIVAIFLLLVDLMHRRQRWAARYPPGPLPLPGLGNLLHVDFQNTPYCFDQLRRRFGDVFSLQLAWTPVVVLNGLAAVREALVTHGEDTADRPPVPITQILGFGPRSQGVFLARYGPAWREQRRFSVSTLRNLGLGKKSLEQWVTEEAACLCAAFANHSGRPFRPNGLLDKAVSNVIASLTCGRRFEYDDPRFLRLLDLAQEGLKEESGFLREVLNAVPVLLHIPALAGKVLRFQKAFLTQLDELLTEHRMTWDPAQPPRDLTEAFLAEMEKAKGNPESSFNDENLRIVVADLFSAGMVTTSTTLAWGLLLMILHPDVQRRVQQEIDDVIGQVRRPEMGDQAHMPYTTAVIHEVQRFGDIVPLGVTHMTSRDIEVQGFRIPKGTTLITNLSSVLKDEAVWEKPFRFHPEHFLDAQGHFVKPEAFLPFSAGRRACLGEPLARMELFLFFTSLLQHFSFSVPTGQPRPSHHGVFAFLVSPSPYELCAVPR
5-hydroxytryptamine receptor 2A, sequence (P28223 whole entry): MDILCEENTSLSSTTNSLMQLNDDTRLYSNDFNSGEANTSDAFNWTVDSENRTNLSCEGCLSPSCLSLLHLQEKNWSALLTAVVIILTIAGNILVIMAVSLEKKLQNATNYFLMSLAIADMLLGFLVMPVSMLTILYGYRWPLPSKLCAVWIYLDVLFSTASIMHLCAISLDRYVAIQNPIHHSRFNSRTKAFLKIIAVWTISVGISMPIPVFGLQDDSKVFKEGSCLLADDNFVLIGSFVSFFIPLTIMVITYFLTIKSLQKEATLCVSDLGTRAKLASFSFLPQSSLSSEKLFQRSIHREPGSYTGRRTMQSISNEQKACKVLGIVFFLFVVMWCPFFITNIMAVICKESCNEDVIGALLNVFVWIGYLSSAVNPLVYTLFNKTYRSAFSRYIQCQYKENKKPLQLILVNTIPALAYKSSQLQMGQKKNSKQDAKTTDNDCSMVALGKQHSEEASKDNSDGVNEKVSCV
hERG (KCNH2), sequence (Q12809 whole entry): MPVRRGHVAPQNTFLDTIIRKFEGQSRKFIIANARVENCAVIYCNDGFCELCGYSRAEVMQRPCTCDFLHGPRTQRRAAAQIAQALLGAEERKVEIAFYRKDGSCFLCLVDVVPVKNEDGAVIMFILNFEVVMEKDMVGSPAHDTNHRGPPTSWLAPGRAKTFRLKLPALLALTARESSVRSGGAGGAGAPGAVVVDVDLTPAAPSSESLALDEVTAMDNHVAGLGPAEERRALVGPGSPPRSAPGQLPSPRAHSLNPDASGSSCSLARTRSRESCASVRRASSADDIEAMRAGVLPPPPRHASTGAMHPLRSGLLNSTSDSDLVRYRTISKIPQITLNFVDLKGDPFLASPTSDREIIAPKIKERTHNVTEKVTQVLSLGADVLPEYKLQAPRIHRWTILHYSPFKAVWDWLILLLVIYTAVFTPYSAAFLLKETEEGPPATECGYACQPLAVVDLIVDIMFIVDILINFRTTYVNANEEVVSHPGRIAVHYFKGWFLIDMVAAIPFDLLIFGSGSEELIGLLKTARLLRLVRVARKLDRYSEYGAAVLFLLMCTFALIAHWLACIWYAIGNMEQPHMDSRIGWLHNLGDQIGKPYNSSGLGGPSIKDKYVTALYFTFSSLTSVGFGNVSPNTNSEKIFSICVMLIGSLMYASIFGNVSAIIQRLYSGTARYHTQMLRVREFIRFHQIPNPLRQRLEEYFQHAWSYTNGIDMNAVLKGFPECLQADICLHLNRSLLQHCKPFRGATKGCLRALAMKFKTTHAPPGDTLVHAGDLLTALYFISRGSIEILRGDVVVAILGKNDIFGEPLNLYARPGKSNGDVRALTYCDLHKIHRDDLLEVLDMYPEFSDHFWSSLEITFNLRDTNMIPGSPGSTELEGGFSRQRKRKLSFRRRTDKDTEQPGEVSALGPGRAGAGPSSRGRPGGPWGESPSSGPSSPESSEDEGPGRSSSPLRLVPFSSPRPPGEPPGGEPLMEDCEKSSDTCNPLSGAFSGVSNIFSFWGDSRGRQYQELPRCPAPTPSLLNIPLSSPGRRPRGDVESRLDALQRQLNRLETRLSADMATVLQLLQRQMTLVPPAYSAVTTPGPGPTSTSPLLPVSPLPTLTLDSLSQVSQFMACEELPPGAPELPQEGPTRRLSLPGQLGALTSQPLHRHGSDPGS
Sodium-dependent serotonin transporter (Homo sapiens), sequence (P31645 whole entry, looked up): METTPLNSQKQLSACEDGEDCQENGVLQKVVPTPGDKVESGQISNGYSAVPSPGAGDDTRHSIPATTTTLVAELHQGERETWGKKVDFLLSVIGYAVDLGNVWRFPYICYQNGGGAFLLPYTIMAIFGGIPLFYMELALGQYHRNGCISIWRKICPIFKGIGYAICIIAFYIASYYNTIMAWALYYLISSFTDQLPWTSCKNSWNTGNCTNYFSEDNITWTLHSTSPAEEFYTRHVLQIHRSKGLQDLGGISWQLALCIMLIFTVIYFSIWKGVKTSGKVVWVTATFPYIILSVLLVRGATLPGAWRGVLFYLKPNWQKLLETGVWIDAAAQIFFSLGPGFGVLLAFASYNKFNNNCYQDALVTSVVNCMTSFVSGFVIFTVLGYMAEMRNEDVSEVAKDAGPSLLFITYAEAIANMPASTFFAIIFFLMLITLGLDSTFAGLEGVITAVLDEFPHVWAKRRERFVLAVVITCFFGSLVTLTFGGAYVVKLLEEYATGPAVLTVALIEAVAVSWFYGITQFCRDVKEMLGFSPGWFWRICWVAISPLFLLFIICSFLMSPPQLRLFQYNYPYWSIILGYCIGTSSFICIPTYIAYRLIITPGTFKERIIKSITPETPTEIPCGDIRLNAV
D(3) dopamine receptor (Homo sapiens), sequence (P35462 whole entry): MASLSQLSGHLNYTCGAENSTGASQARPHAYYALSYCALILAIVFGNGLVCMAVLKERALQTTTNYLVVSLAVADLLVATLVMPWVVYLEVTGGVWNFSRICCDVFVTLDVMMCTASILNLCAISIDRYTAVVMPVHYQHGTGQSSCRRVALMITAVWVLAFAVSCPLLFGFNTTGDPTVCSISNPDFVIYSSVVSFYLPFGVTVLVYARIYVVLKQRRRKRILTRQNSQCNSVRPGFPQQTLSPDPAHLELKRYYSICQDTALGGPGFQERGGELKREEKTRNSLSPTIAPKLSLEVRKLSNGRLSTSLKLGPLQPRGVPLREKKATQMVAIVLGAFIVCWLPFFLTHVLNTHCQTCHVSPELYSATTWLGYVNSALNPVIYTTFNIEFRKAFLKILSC
Histamine H1 receptor (Homo sapiens), sequence (P35367 whole entry): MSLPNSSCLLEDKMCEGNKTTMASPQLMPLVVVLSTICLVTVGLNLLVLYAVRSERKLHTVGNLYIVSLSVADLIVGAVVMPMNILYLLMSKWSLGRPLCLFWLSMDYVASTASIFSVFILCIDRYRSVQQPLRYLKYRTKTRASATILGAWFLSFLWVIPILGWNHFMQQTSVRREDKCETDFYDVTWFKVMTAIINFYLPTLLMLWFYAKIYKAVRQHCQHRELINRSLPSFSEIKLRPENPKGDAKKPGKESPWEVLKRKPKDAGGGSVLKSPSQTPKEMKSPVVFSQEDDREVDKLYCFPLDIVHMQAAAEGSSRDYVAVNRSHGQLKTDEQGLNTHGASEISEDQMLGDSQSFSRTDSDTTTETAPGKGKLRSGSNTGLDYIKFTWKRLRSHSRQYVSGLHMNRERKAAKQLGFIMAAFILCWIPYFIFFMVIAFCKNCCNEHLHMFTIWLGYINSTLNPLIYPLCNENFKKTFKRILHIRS
5-hydroxytryptamine receptor 7, sequence (P34969 whole entry): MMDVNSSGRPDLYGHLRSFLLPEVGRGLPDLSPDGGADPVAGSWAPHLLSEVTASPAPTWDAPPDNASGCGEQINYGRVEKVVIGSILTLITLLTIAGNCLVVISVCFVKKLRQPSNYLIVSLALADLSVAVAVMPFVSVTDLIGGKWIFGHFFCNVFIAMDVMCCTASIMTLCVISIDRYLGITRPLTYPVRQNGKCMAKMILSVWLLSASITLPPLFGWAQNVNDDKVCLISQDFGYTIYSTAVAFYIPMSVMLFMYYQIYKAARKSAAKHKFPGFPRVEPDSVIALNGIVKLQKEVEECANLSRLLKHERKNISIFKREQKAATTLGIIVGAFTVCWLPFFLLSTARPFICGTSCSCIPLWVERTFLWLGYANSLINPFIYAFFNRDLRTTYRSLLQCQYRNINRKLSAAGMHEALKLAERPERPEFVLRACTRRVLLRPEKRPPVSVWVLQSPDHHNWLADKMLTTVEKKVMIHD
Histamine H3 receptor (Homo sapiens), sequence (Q9Y5N1 whole entry): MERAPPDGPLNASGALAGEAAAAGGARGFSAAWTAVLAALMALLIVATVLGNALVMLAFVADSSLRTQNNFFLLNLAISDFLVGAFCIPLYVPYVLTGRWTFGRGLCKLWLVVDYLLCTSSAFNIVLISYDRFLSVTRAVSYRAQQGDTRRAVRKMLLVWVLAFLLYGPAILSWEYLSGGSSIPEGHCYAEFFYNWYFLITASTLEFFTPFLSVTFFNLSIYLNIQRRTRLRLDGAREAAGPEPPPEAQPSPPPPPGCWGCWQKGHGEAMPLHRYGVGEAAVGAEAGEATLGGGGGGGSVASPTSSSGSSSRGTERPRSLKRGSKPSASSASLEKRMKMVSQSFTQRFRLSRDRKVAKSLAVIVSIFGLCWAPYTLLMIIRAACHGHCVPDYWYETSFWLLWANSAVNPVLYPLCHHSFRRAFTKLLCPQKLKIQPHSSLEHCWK

In the case of `CCc1nc2c(N3CCNCC3)ccnc2n1Cc1cccc(F)c1`, the Tmax [1] is reported as 15 min, the Activity (Cytochrome P450 2D6 [2]) is reported as “Active” and the Ki [3] is reported as 12300 nM. For the same compound, the inhibition [4] was 1.6%, the “inhibition (INH)” value (Cytochrome P450 2D6 [5]) was “Not Active” and the inhibition at 1 h, 1 µM (hERG (KCNH2)) was -6.1%. It also gave a Ki [6] of 441 nM, an inhibition [7] of 1.9% and a Cmax [8] of 140 ng/mL. For the same compound, the inhibition [9] was 18%, the inhibition [10] was 3% and the inhibition [11] was -4.9%. The Ki [12] was 2790 nM.
